“Also recorded” adds a separate entry of the source. Read-outs that look alike come from different tables or passages of the source.

The subject of data set [1] is PCP site of the NMDA receptor complex. Briefly: [3H]. Particulars: for % inhibition of 1 nM [3H] (+)-MK-801: compound at 10 μM (10,000 nM); for IC50: rat forebrain homogenate, 1 nM (+)-[3H]MK-801; for Ki: read-out: NMDA affinity Ki, calculated by Cheng and Prusoff equation. In kind it is binding, rat. An outline of the steps:
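Washed rat forebrain homogenate (30 ug/mL protein) in 10 mM HEPES, pH 7.4, with 1 nM (+)-[3H]MK-801, 100 uM glutamate, 30 uM glycine and varied competitor concentrations. Nonspecific binding was set with 30 uM (+)-MK-801. Incubation ran 2 h at room temperature, then vacuum filtration onto GF/B filters, three buffer washes and scintillation counting.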

The next data set deals with Serotonin 2A (5-HT2A) (Homo sapiens, UniProt P28223). Kind of data set: NIMH-PDSP radioligand binding, 5-HT2A.
Serotonin 2A (5-HT2A), sequence (P28223 whole entry): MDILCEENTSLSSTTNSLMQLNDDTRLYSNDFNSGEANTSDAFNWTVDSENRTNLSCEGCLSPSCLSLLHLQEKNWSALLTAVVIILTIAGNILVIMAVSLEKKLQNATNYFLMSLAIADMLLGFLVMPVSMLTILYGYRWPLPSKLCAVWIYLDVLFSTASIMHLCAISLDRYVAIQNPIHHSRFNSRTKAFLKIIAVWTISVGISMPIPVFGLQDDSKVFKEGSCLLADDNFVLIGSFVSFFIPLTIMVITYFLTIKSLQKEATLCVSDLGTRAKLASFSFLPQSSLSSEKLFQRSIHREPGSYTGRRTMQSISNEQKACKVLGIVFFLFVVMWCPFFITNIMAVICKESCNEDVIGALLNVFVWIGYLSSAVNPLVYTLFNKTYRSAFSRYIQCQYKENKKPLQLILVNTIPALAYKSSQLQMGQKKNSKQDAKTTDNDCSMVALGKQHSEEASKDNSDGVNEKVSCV
The target of the next data set is Dopamine 1 (D1) (Homo sapiens, UniProt P21728). Kind of data set: NIMH-PDSP radioligand binding, D1.
Dopamine 1 (D1), sequence (P21728 whole entry): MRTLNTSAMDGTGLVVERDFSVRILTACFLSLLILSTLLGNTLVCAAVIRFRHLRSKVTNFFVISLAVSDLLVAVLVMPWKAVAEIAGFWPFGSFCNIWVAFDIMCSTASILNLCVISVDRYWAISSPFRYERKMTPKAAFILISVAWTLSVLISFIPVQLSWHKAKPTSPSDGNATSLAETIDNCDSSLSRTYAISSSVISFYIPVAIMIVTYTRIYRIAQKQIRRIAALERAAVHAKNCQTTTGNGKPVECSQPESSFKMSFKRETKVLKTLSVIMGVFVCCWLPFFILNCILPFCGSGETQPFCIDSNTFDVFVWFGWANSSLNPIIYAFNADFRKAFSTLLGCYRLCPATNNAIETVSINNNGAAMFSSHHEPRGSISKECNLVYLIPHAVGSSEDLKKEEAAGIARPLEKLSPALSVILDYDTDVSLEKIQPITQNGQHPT
In the next data set the target is Dopamine 2 (D2) (Homo sapiens, UniProt P14416). Briefly: NIMH-PDSP radioligand binding, D2.
Dopamine 2 (D2), sequence (P14416 whole entry): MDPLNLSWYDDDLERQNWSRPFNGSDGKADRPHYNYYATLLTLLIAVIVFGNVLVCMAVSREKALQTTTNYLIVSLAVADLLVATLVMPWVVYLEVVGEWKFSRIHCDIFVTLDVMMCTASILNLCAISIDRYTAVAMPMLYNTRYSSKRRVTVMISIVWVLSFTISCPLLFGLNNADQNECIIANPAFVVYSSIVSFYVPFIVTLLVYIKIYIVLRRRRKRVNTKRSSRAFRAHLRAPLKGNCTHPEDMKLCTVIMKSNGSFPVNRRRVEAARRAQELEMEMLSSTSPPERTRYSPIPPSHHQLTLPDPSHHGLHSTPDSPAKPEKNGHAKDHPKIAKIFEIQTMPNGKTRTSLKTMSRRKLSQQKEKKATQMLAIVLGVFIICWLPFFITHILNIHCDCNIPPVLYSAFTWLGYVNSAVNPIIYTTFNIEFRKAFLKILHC
Data set [2] concerns the target Dopamine Transporter (DAT) (Homo sapiens, UniProt Q01959). Kind of data set: NIMH-PDSP radioligand binding, DAT.
The target in data set [3] is κ- opioid receptors (KOR) (Rattus norvegicus, UniProt P34975). Briefly: NIMH-PDSP radioligand binding, KOR.
κ- opioid receptors (KOR), sequence (P34975 whole entry): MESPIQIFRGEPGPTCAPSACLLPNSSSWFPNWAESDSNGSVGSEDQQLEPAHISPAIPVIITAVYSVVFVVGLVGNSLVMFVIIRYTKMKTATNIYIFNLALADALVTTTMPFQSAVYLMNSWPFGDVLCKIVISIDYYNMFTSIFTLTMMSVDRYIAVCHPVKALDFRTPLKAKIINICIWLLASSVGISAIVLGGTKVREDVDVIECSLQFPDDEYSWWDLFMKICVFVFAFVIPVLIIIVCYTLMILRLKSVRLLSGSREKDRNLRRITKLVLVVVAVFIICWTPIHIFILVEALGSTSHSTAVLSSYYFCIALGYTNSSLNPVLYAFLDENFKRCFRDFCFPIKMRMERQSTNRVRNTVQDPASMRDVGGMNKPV
The target of data set [4] is μ- opioid receptors (MOR) (Homo sapiens, UniProt P35372). Kind of data set: NIMH-PDSP radioligand binding, MOR.
μ- opioid receptors (MOR), sequence (P35372 whole entry): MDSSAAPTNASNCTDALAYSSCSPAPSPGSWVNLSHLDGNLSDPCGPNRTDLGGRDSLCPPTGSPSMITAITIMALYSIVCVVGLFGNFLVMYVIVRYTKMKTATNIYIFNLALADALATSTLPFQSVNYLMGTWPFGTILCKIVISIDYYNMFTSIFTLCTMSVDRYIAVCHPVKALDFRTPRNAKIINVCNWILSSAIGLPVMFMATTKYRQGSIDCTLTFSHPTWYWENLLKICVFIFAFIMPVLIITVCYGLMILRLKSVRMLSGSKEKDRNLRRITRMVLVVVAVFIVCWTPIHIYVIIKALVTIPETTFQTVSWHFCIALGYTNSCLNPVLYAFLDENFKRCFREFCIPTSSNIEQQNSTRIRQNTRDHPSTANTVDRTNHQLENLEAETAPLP
The target in data set [5] is Norepinephrine Transporter (NET) (Homo sapiens, UniProt P23975). Briefly: NIMH-PDSP radioligand binding, NET.
Norepinephrine Transporter (NET), sequence (P23975 whole entry): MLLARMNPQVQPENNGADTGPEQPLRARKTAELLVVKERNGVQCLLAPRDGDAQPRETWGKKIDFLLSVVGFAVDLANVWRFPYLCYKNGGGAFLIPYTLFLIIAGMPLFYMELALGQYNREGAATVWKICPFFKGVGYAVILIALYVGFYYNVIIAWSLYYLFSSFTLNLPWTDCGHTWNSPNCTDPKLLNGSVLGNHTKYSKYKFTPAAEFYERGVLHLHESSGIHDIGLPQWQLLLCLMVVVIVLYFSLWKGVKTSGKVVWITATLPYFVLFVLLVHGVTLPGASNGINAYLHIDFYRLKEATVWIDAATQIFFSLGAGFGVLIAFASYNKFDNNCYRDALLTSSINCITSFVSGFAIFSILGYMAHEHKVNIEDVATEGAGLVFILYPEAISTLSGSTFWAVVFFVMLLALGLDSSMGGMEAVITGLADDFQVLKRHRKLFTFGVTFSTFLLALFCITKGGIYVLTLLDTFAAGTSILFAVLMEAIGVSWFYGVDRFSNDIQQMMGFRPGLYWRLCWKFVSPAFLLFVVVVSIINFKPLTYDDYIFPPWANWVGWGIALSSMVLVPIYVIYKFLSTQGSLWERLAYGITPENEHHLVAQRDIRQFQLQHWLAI
Data set [6] has as its target Serotonin Transporter (SERT) (Homo sapiens, UniProt P31645). Briefly: NIMH-PDSP radioligand binding, SERT.
The next data set concerns the target Sigma1 (Rattus norvegicus, UniProt Q9R0C9). Kind of data set: NIMH-PDSP radioligand binding, Sigma-1.
For a further data set, the target named is T1, Sigma2 (Rattus norvegicus, UniProt Q5U3Y7).
T1 sequence (Q5U3Y7 1-176): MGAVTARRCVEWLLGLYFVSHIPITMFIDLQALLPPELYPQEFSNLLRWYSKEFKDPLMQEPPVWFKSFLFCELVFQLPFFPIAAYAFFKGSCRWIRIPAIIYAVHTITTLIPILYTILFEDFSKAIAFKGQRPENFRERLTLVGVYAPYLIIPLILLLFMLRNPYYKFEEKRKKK
Kind of data set: NIMH-PDSP radioligand binding, Sigma-2.

The subject of another data set is MES-induced seizures. Briefly: Maximal electroshock. The data set is classed as in vivo, mice. Particulars: for MES (30) N/F, animals active over tested: 30 mg/kg i.p.; for MES (100) N/F, animals active over tested: 100 mg/kg i.p. The gist of the method:
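Mice received test compound i.p. at 30, 100 or 300 mg/kg in 0.01 ml/g and were tested at various intervals after dosing. Corneal electrodes primed with 0.5% tetracaine HCl electrolyte delivered 60 Hz alternating current, 50 mA, for 0.2 s. An animal counted as protected when the hindlimb tonic extensor component was abolished. Results are scored as animals protected over tested.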
A general note: The maximal electroshock test induces tonic seizures with an electrical stimulus.

Data set [7] has as its system Metrazol-induced clonic seizures. Kind of data set: Subcutaneous Metrazol seizure threshold test. In kind it is in vivo, mice. Particulars: for scMET (30) N/F, animals active over tested: 30 mg/kg; for scMET (100) N/F, animals active over tested: 100 mg/kg; for scMET (300) N/F, animals active over tested: 300 mg/kg.
A further data set deals with mice. Briefly: Acute toxicity, minimal motor impairment. In kind it is in vivo. The conditions noted are these: for TOX (30) N/F, animals toxic over tested / TOX (100) N/F, animals toxic over tested / TOX (300) N/F, animals toxic over tested: rotorod; for TOX (30) N/F, animals toxic over tested: 30 mg/kg. On the technique in general: In the rotarod test animals must keep their balance on a rotating rod.

Serotonin Transporter (SERT), sequence (P31645 whole entry): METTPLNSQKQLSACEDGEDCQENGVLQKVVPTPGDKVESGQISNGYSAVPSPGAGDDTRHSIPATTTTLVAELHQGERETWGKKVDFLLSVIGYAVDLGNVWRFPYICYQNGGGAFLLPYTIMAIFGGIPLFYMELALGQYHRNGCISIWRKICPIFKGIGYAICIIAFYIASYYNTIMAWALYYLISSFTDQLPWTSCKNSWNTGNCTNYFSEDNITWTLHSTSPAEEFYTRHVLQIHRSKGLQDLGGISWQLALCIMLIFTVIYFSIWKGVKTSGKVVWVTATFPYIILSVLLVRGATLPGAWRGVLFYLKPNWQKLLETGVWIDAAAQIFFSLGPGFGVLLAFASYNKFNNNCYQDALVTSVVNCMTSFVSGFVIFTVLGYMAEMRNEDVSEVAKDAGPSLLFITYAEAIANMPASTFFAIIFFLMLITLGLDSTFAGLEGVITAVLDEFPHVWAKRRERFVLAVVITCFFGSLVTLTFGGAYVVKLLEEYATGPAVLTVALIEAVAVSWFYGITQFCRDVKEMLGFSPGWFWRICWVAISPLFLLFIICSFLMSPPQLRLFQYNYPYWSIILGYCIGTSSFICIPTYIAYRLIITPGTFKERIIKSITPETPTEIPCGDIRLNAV
Sigma1, sequence (Q9R0C9 whole entry): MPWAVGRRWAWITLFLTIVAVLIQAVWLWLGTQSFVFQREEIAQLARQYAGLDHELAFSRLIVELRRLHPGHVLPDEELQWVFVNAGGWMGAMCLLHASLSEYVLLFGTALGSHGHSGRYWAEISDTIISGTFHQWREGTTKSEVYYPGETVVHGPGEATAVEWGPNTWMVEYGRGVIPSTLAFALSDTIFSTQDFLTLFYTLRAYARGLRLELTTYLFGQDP
Dopamine Transporter (DAT), sequence (Q01959 whole entry): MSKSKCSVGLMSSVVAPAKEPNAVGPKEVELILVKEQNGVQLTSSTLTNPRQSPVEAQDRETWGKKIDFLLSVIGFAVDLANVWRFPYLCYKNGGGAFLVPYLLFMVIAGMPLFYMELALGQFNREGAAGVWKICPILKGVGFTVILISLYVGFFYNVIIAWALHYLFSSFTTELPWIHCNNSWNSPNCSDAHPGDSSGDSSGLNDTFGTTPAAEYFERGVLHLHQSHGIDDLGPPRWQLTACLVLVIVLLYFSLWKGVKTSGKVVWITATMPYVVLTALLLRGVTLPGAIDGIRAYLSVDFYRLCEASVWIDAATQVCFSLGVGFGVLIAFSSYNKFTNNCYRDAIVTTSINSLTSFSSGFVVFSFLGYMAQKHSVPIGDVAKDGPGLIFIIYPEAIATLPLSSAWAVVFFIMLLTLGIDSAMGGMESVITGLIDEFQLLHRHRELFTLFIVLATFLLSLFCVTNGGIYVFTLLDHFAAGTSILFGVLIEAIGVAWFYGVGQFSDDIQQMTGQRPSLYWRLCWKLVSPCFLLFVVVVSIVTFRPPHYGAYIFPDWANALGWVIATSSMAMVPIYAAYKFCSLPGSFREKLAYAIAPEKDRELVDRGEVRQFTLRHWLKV

For the compound `NC1(c2ccccc2)CC2CCC1C2` (stereo not shown) [Compound 4a, 2-phenylbicyclo[2.2.1]heptan-2-amine], the “% inhibition of 1 nM [3H] (+)-MK-801” value in data set [1] was “greater than 90%”. The half-inhibitory concentration (IC50) in data set [1] worked out at 13.3 ± 0.63 µM. Besides, the Ki in data set [1] is 8.45 µM; at Serotonin 2A (5-HT2A) it was greater than 10 µM; on Dopamine 1 (D1) it was greater than 10 µM; on Dopamine 2 (D2) it was greater than 10 µM; in data set [2], greater than 10 µM; in data set [3], greater than 10 µM. The Ki in [4] is greater than 10 µM; in data set [5], greater than 10 µM; in data set [6], greater than 10 µM; at Sigma1, 2.2 µM; on Sigma2, 0.995 µM. For the same compound, the “MES (30) N/F, animals active over tested” value in the data set on MES-induced seizures (0.5 h) and with MES-induced seizures (4.0 h) was 0/1 0/1 throughout. Moreover, the “MES (100) N/F, animals active over tested” value (“MES (100) N/F … over tested” below) in the data set on MES-induced seizures (4.0 h) is reported as 1/1. Further, the “scMET (30) N/F, animals active over tested” value (“scMET (30) N/F … over tested” below) in data set [7] (0.5 h) and in [7] (4.0 h) was 0/1 0/1 each time. Besides, the “scMET (100) N/F, animals active over tested” value (“scMET (100) N/F … over tested” for short) in data set [7] (0.5 h) and in data set [7] (4.0 h) was 0/1 0/1 throughout. Besides, the TOX comments entry is “Severe Tremors, Death following clonic seizure” in the data set on mice (100 mg/kg, 0.5 h) and “Death” in the data set on mice (300 mg/kg, 0.5 h). Besides, the “TOX (30) N/F, animals toxic over tested” value in the data set on mice (0.5 h) is 0/4; in the data set with mice (4.0 h), 0/2. Also, the “TOX (100) N/F, animals toxic over tested” value was 8/8 in the data set with mice (100 mg/kg, 0.5 h) and 0/2 in the data set with mice (100 mg/kg, 4.0 h). Besides, in the data set on mice (300 mg/kg, 0.5 h), the “TOX (300) N/F, animals toxic over tested” value is given as 4/4 /.
As to (+)-MK-801 [reference compound], the Kd in data set [1] (read-out: Kd for (+)-MK-801 binding, saturation conditions, homologous binding assay) came to 0.00175 µM. In addition, in data set [1] (reference), the Ki was 0.00136 µM.
For the compound `NC1(c2ccc(F)cc2)CC2CCC1C2` (stereo not shown) [Compound 4b, 2-(4-fluorophenyl)bicyclo[2.2.1]heptan-2-amine], the inhibitory constant (Ki) (at Serotonin 2A (5-HT2A); at Dopamine 1 (D1); at Dopamine 2 (D2); in [2]; in [3]; in [4]) was greater than 10 µM throughout. For the same compound, the Ki (in data set [5]; in data set [6]; on Sigma1; on Sigma2) was greater than 10 µM each time. Moreover, the “MES (30) N/F, animals active over tested” value with MES-induced seizures (0.5 h) and in the data set with MES-induced seizures (4.0 h) was 0/1 0/1 each time. Further, the “MES (100) N/F … over tested” value is given as 3/3 with MES-induced seizures (0.5 h) and 0/3 in the data set with MES-induced seizures (4.0 h). Also, the “scMET (30) N/F … over tested” value in data set [7] (0.5 h) and in data set [7] (4.0 h) was 0/1 0/1 in each case. In addition, the “scMET (100) N/F … over tested” value in data set [7] (0.5 h) and in data set [7] (4.0 h) was 0/1 0/1 throughout. In addition, the TOX comments entry in the data set with mice (100 mg/kg, 0.5 h) is “Severe Tremors, Clonic seizures”; in the data set with mice (300 mg/kg, 0.5 h), “Death following clonic seizure”. For the same compound, the “TOX (30) N/F, animals toxic over tested” value in the data set with mice (0.5 h) is given as 0/4; in the data set on mice (4.0 h), 0/2. The “TOX (100) N/F, animals toxic over tested” value in the data set with mice (100 mg/kg, 0.5 h) was 8/8; in the data set with mice (100 mg/kg, 4.0 h) it was 0/4. In the data set on mice (300 mg/kg, 0.5 h), the “TOX (300) N/F, animals toxic over tested” value is 4/4 /.
Consider `c1ccc(C2(NCCN3CCOCC3)CC3CCC2C3)cc1` (stereo not shown) [Compound 5c, N-(2-morpholinoethyl)-2-phenylbicyclo [2.2.1] heptan-2-amine], for which, in data set [1], the “affinity for NMDA (in words)” value is “did not exhibit significant affinity”. Moreover, the Ki at Serotonin 2A (5-HT2A) is greater than 10 µM; at Dopamine 1 (D1), greater than 10 µM; on Dopamine 2 (D2), greater than 10 µM; in [2], 2.57 µM; in data set [3], 0.988 µM; in data set [4], greater than 10 µM. The Ki (in data set [5]; in [6]; on Sigma1; at Sigma2) was greater than 10 µM in each case. In addition, the “MES (30) N/F, animals active over tested” value in the data set with MES-induced seizures (0.5 h) and in the data set on MES-induced seizures (4.0 h) was 0/1 0/1 in each case. Moreover, the “MES (100) N/F … over tested” value in the data set with MES-induced seizures (0.5 h) is 2/3; in the data set on MES-induced seizures (4.0 h) it was 0/3. Also, the “MES neuroprotective activity (in words)” value with MES-induced seizures (mouse, in vivo) is “displayed MES neuroprotective activity”. The “scMET (30) N/F … over tested” value in [7] (0.5 h) and in data set [7] (4.0 h) was 0/1 0/1 each time. Further, the “scMET (100) N/F … over tested” value in data set [7] (0.5 h) and in data set [7] (4.0 h) was 0/1 0/1 throughout. For the same compound, the “scMET (300) N/F, animals active over tested” value in [7] (0.5 h) is 0/1; in [7] (4.0 h) it was 0/0. Further, the TOX comments entry in the data set with mice (100 mg/kg, 0.5 h) is on record as “Clonic seizures”; in the data set on mice (300 mg/kg, 0.5 h), “Death following clonic seizure; also recorded: Clonic seizures”; in the data set on mice (300 mg/kg, 4 h) it was “Death”. Moreover, the entries for the “TOX (30) N/F, animals toxic over tested” value with mice (0.5 h) and in the data set on mice (4.0 h) were 0/4 and 0/2, respectively. Also, the “TOX (100) N/F, animals toxic over tested” value in the data set with mice (100 mg/kg, 0.5 h) is 6/8; in the data set on mice (100 mg/kg, 4.0 h), 0/4. The “TOX (300) N/F, animals toxic over tested” value with mice (300 mg/kg, 0.5 h) is on record as 4/4; in the data set with mice (300 mg/kg, 4.0 h) it was 1/1.
As to `c1ccc(C2(NCCN3CCCC3)CC3CCC2C3)cc1` (stereo not shown) [Compound 5e, 2-Phenyl-N-(2-(pyrrolidin-1-yl)ethyl) bicyclo[2.2.1]heptan-2-amine], in [1], the “% inhibition of 1 nM [3H] (+)-MK-801” value was “greater than 90%”. In addition, the IC50 in data set [1] was 8.48 ± 3.11 µM. In addition, the Ki is 5.67 µM in data set [1]; greater than 10 µM at Serotonin 2A (5-HT2A); greater than 10 µM at Dopamine 1 (D1); greater than 10 µM at Dopamine 2 (D2); 3.62 µM in data set [2]; 4.51 µM in data set [3]. Besides, the inhibitory constant (Ki) (in [4]; in [5]; in data set [6]; on Sigma1; at Sigma2) was greater than 10 µM in each case. For the same compound, the “MES (30) N/F, animals active over tested” value with MES-induced seizures (0.5 h) and in the data set with MES-induced seizures (4.0 h) was 0/1 0/1 each time. In addition, the “MES protection (in words)” value in the data set on MES-induced seizures (100 mg/kg) is given as “all protective in the MES test at the dose of 100 mg/kg except for compound 5e”. The “MES (100) N/F … over tested” value in the data set with MES-induced seizures (0.5 h) and with MES-induced seizures (4.0 h) was 0/3 0/3 each time. Also, the “scMET (30) N/F … over tested” value in data set [7] (0.5 h) and in [7] (4.0 h) was 0/1 0/1 each time. The “scMET (100) N/F … over tested” value in [7] (0.5 h) and in data set [7] (4.0 h) was 0/1 0/1 throughout. In addition, the “scMET (300) N/F, animals active over tested” value in data set [7] (0.5 h) is recorded as 0/1; in [7] (4.0 h) it was 0/0. Besides, the TOX comments result in the data set with mice (300 mg/kg, 0.5 h) was “Diarrhea; also recorded: Unable to grasp rotorod; also recorded: Death”. The “TOX (30) N/F, animals toxic over tested” value was 0/4 in the data set on mice (0.5 h) and 0/2 in the data set on mice (4.0 h). Further, the “TOX (100) N/F, animals toxic over tested” value in the data set with mice (100 mg/kg, 0.5 h) was 0/8; in the data set on mice (100 mg/kg, 4.0 h), 0/4. In addition, the “TOX (300) N/F, animals toxic over tested” value with mice (300 mg/kg, 0.5 h) is listed as 4/4 /.

As usually defined, the IC50 is the concentration that inhibits the measured activity by half. Higher therefore signals weaker potency. As usually defined, the Ki is the equilibrium dissociation constant of an inhibitor or competing ligand from its target. A word on the Kd: it is the concentration at which binding is half-saturated.

Values taken from PMC3115441 (Chemical biology & drug design, 2011).
